Experimental data taken from ChEMBL document CHEMBL1132919, “Structure-activity studies for a novel series of tricyclic substituted hexahydrobenz[e]isoindole alpha(1A) adrenoceptor antagonists as potential agents for the symptomatic treatment of benign prostatic hyperplasia (BPH)” (J Med Chem, 2000).

Experiments:
[1] = target: T1, Alpha-1B adrenergic receptor (Mesocricetus auratus, UniProt P18841); assay: In vitro binding affinity using [3H]prazosin as radioligand against alpha-1B adrenergic receptor expressed in LTK cell; assay type: cell-based
T1 sequence (P18841 whole entry): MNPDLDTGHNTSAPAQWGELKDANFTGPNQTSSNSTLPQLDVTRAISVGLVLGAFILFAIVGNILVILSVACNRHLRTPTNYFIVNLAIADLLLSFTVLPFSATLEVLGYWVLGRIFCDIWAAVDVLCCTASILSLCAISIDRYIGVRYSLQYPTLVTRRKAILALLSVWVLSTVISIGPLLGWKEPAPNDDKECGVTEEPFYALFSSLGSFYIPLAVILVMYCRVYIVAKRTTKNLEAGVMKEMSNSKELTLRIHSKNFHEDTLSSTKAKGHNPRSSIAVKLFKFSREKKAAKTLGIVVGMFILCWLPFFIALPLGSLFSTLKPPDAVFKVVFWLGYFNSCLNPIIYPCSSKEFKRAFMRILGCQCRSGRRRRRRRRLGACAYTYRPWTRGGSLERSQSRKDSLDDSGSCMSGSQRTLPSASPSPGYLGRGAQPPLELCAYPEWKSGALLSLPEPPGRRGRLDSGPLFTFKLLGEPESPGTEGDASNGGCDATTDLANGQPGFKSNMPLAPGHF
Method in brief: (§1)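 Membranes from mouse LTK- fibroblasts stably expressing cloned hamster α1B or rat α1D, grown in roller bottles, frozen in liquid N2 and stored at -70 °C. Incubated with [3H]-prazosin ~200 pM, ~0.1 mg protein per tube, in 50 mM Tris-HCl pH 7.4 for 60 min at 25 °C; nonspecific binding defined by 10^-5 M phentolamine (final).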

[2] = target: T2, Alpha-1D adrenergic receptor (Rattus norvegicus, UniProt P23944); assay: In vitro binding affinity using [3H]prazosin as radioligand against alpha-1D adrenergic receptor expressed in LTK cell; assay type: cell-based; method in brief: as §1
T2 sequence (P23944 whole entry): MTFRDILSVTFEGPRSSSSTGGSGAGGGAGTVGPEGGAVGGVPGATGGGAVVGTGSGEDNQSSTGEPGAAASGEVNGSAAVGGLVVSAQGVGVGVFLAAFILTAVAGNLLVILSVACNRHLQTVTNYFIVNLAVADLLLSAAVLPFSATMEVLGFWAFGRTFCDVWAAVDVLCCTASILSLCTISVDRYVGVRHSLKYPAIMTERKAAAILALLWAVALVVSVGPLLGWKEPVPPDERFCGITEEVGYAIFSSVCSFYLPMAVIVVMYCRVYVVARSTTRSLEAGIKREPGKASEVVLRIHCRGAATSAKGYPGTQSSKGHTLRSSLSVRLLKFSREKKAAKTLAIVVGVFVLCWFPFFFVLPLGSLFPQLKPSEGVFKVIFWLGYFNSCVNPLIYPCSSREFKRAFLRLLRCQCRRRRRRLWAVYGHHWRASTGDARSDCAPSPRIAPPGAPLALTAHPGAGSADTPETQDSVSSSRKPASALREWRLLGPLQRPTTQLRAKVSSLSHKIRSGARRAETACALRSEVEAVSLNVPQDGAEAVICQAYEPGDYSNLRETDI

[3] = organism: Cricetulus griseus; assay: Ratio between Ki(alpha-1b)/Ki(alpha1A)
[4] = target: T3, Alpha-1A adrenergic receptor (Rattus norvegicus, UniProt P43140); assay: In vitro binding affinity using [3H]prazosin as radioligand against alpha-1A adrenergic receptor
T3 sequence (P43140 whole entry): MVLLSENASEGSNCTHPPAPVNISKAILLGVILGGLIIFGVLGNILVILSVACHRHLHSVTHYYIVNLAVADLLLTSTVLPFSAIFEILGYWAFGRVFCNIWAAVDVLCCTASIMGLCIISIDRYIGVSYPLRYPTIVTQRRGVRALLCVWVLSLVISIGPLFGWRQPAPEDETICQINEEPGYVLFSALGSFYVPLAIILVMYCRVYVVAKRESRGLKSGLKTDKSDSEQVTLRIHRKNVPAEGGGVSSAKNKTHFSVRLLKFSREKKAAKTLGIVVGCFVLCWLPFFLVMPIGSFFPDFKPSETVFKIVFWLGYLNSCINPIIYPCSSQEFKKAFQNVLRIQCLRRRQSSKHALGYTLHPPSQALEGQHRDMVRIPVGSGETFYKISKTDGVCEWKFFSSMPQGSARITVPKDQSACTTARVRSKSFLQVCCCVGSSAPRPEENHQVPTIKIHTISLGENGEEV
Method in brief: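 Binding to pharmacologically defined α1A site in rat submaxillary gland membranes; [3H]-prazosin ~200 pM, nonspecific binding with 10^-5 M phentolamine (final); ~0.1 mg protein per tube in 50 mM Tris-HCl pH 7.4, 60 min at 25 °C.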

Ki [1] | Ki [2] | Selectivity ratio [3] | Ki [4] | SMILES
3.15 nM | 1.32 nM | 6.17 | 0.51 nM | COc1cccc2c1CC[C@H]1CN(CCn3c(=O)[nH]c4c(sc5cccc(Cl)c54)c3=O)C[C@@H]21
– | – | 3.17 | – | COc1cccc2c1CCC1CN(CCn3c(=O)[nH]c4c(sc5ccccc54)c3=O)CC21 (stereo in doubt; 21) [listing 1 of 2 here]
– | – | 1.55 | – | COc1cccc2c1CC[C@H]1CN(CCn3c(=O)[nH]c4c(sc5ccccc54)c3=O)C[C@@H]21 (stereo in doubt; 23)
3.1 nM | 1.07 nM | 4 | 0.77 nM | COc1cccc2c1CC[C@H]1CN(CCn3c(=O)[nH]c4c(sc5cccc(OC)c54)c3=O)C[C@@H]21
– | – | 5.57 | – | COc1cccc2c1CC[C@H]1CN(CCn3c(=O)[nH]c4c(sc5ccccc54)c3=O)C[C@@H]21 (stereo in doubt; 22)
1.91 nM | 0.31 nM | 4.34 | 0.44 nM | COc1cccc2c1CC[C@H]1CN(CCn3c(=O)[nH]c4c(sc5ccc(Cl)cc54)c3=O)C[C@@H]21
3.43 nM | 0.63 nM | – | 1.08 nM | COc1cccc2c1CCC1CN(CCn3c(=O)[nH]c4c(sc5ccccc54)c3=O)CC21 (stereo in doubt; 21) [listing 2 of 2 here]
– | – | 4 | – | COc1cccc2c1CCC1CN(CCn3c(=O)[nH]c4c(sc5ccccc54)c3=O)CC21 (stereo in doubt; 18) [listing 1 of 2 here]
2.57 nM | 0.37 nM | – | 0.64 nM | COc1cccc2c1CCC1CN(CCn3c(=O)[nH]c4c(sc5ccccc54)c3=O)CC21 (stereo in doubt; 18) [listing 2 of 2 here]
35.8 nM | 6.6 nM | 10.8 | 3.3 nM | COc1cccc2c1CC[C@H]1CN(CCn3c(=O)[nH]c4c(sc5cccc(C#N)c54)c3=O)C[C@@H]21
1220 nM | 25 nM | 12.3 | 98.9 nM | COc1cccc2c1CC[C@H]1CN(CCn3c(=O)[nH]c4c(sc5c(Cl)cccc54)c3=O)C[C@@H]21
61.6 nM | 4.16 nM | 19.7 | 3.13 nM | COc1cccc2c1CC[C@H]1CN(CCn3c(=O)[nH]c4c(sc5c(Cl)ccnc54)c3=O)C[C@@H]21
6.95 nM | 0.88 nM | 5.38 | 1.29 nM | COc1cccc2c1CC[C@H]1CN(CCn3c(=O)[nH]c4c(sc5cccc(C)c54)c3=O)C[C@@H]21
4.26 nM | 1.04 nM | 1.97 | 2.16 nM | COc1cccc2c1CC[C@H]1CN(CCn3c(=O)[nH]c4c(sc5ccc(C)cc54)c3=O)C[C@@H]21

Further lines, the compound ahead of its results:

SMILES | Ki [1] | Ki [2] | Selectivity ratio [3] | Ki [4]
COc1cccc2c1CCC1CN(CCCCn3c(=O)[nH]c4c(sc5ccccc54)c3=O)CC21 (cis isomer) | 9.95 nM | 4.77 nM | 1.33 | 7.43 nM
COc1cccc2c1CC[C@H]1CN(CCn3c(=O)[nH]c4c(sc5cc(C(N)=O)ccc54)c3=O)C[C@@H]21 | 0.86 nM | 0.27 nM | 2.9 | 0.29 nM
COc1cccc2c1CC[C@H]1CN(CCn3c(=O)[nH]c4c(sc5nc(C)c(C)nc54)c3=O)C[C@@H]21 | 13.9 nM | 3.28 nM | 35.6 | 0.39 nM
COc1cccc2c1CC[C@H]1CN(CCn3c(=O)[nH]c4c(sc5ccncc54)c3=O)C[C@@H]21 | 4.63 nM | 0.28 nM | 14 | 0.33 nM
COc1cccc2c1CC[C@H]1CN(CCn3c(=O)[nH]c4c(sc5ncc(-c6ccccc6)nc54)c3=O)C[C@@H]21 | 120 nM | 19.8 nM | 30.7 | 3.91 nM
COc1cccc2c1CC[C@H]1CN(CCn3c(=O)[nH]c4c(sc5nc(-c6ccccc6)cnc54)c3=O)C[C@@H]21 | 1850 nM | 160 nM | 12 | 153 nM
COc1cccc2c1CC[C@H]1CN(CCn3c(=O)[nH]c4c(sc5cc(C#N)ccc54)c3=O)C[C@@H]21 | 6.2 nM | 0.74 nM | 15.5 | 0.4 nM
COc1cccc2c1CC[C@H]1CN(CCn3c(=O)[nH]c4c(sc5nc(C)cnc54)c3=O)C[C@@H]21 | 13.5 nM | 2.31 nM | 27.5 | 0.49 nM
COc1cccc2c1CC[C@H]1CN(CCn3c(=O)[nH]c4c(sc5ccc(C#N)cc54)c3=O)C[C@@H]21 | 14.3 nM | 0.59 nM | 8.7 | 1.64 nM
COc1cccc2c1CC[C@H]1CN(CCn3c(=O)[nH]c4c(sc5nccnc54)c3=O)C[C@@H]21 | 12.5 nM | 2.06 nM | 17.3 | 0.72 nM
COc1cccc2c1CC[C@H]1CN(CCn3c(=O)[nH]c4c(sc5ncncc54)c3=O)C[C@@H]21 | 15.5 nM | 2.08 nM | 22.8 | 0.68 nM
COc1cnc2sc3c(=O)n(CCN4C[C@@H]5CCc6c(OC)cccc6[C@@H]5C4)c(=O)[nH]c3c2n1 | 3.73 nM | 1.1 nM | 10.6 | 0.35 nM
COc1cccc2c1CC[C@H]1CN(CCn3c(=O)[nH]c4c(sc5cncnc54)c3=O)C[C@@H]21 | 15.9 nM | 3.74 nM | 9.8 | 1.62 nM
COc1cccc2c1CC[C@H]1CN(CCn3c(=O)[nH]c4c(sc5ccc([N+](=O)[O-])cc54)c3=O)C[C@@H]21 | 8.49 nM | 1.31 nM | 6.64 | 1.28 nM
COc1cccc2c1CC[C@H]1CN(CCn3c(=O)[nH]c4c(sc5cc(C(F)(F)F)ccc54)c3=O)C[C@@H]21 | 23.8 nM | 6.84 nM | 2.56 | 9.27 nM
COc1cccc2c1CC[C@H]1CN(CCn3c(=O)[nH]c4c(sc5ccc(C(N)=O)cc54)c3=O)C[C@@H]21 | 6.34 nM | 0.51 nM | 12.2 | 0.52 nM
COC(=O)c1ccc2sc3c(=O)n(CCN4C[C@@H]5CCc6c(OC)cccc6[C@@H]5C4)c(=O)[nH]c3c2c1 | 14.3 nM | 2.84 nM | 3.01 | 4.75 nM
COc1cccc2c1CC[C@H]1CN(CCn3c(=O)[nH]c4c(sc5c(OC)ccnc54)c3=O)C[C@@H]21 | 6.69 nM | 1.41 nM | 8.45 | 0.79 nM
COc1cccc2c1CC[C@H]1CN(CCn3c(=O)[nH]c4c(sc5cnccc54)c3=O)C[C@@H]21 | 3.33 nM | 0.37 nM | 6.28 | 0.53 nM
COc1ccc2sc3c(=O)n(CCN4C[C@@H]5CCc6c(OC)cccc6[C@@H]5C4)c(=O)[nH]c3c2n1 | 3 nM | 1.1 nM | 4.5 | 0.66 nM
COc1cccc2c1CC[C@H]1CN(CCn3c(=O)[nH]c4c(sc5c(C#N)cccc54)c3=O)C[C@@H]21 | 26.9 nM | 2.08 nM | 4.24 | 6.35 nM
